Source: PubChem BioAssay (Johns Hopkins Ion Channel Center)
Rows were chosen to be rich in hits. Some 3.7% of all compounds tested hit in one or more screens of this group.
KCNQ1 pot: human KCNQ1 channel potentiation or activation; AID 2648; CHO-K1 KCNQ1, thallium flux FluxOR fluorescence; active compounds read high; 0.35% of 310,000 active; B-score at 10 µM;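 active = fluorescence ratio B-score, a plate-corrected score, at least three library SD, with initial intensity B-score within 5 SD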
Target sequence (P51787 whole entry, looked up): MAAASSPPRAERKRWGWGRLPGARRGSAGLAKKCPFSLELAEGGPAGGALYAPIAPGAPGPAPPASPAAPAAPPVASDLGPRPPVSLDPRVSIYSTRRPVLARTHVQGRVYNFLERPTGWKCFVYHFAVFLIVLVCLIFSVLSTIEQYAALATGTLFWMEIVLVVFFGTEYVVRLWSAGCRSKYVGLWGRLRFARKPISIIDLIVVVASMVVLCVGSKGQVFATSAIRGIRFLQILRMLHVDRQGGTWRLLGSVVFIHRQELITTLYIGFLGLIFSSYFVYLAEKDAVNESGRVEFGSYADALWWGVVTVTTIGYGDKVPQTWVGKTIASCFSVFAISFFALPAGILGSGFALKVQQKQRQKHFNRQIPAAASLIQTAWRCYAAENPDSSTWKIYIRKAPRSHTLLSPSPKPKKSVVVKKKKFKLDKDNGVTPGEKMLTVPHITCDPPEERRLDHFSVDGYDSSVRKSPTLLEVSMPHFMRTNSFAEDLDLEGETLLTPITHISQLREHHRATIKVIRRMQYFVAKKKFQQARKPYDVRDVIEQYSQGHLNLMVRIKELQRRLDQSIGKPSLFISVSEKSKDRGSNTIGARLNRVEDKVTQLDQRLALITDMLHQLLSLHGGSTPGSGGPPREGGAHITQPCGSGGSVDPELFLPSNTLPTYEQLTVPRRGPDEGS
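System: CHO-K1 cells stably expressing KCNQ1 / Medium: assay buffer for compound exposure, DMSO matched across wells / Reagent: thallium- and potassium-containing depolarizing buffer / Compound: one concentration, matched DMSO / Incubation: 20 min compound pretreatment at room temperature / Measured by: kinetic FluxOR fluorescence, 10 s baseline plus 110 s post-stimulus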
KCNK9 inh: human KCNK9 channel inhibition | 1.2% of 310,000 active | Q9NPC2 | B-score at 10 µM | HEK293 KCNK9, FluxOR thallium flux fluorescence; active compounds read low | AID 488922;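 active = ratio B-score over 3 SD below the library mean, with starting fluorescence within 5 SD of its mean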;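 also: negative B-score means less thallium flux so channel inhibition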
hERG protect: compounds protecting human hERG from proarrhythmic drug block | Q12809 | CHO-hERG, FluxOR thallium flux, dofetilide IC70 present | activation (rescue from dofetilide block), less the hit threshold, % at 10 µM | 0.51% of 310,000 active | AID 1511;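 active = activation above the mean of controls blocked by dofetilide plus 5 SD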;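 also: thallium influx through hERG after potassium depolarization seen as dye fluorescence rise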
KCNQ1 inh: inhibitors of human KCNQ1 potassium channel | CHO-K1 KCNQ1, FluxOR thallium flux fluorescence; active compounds read high | B-score at 10 µM | 1.3% of 310,000 active | AID 2642;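 active = compounds whose thallium flux B-score, printed positive for inhibition, exceeds three library SD while starting fluorescence stays within three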;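 also: channel opened by potassium depolarization with thallium stimulus after 20 min compound exposure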
KCNK3 inh: human KCNK3 channel inhibition, primary screen; CHO-KCNK3 thallium flux, FluxOR fluorescence; active compounds read low; B-score at 10 µM; 0.84% of 340,000 active; AID 602410;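 active = B-score under library mean minus 4 SD, starting fluorescence ratio at most library mean plus 5 SD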;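 also: more negative B-score means stronger inhibition of thallium flux through KCNK3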
Kir21 block: Kir2.1 (mouse) channel inhibition | P35561 | HEK293-Kir2.1, FluxOR thallium flux fluorescence; active compounds read low | B-score at 10 µM | 0.85% of 310,000 active | AID 1672;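 active = fluorescence ratio B-score at or below minus 3 SD of library scores, with starting-brightness B-score within 2 SD, cut at about -4.2 in these data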;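 also: channel flux triggered by added potassium and thallium sulfate stimulus; B-score of peak minus minimum fluorescence over baseline after thallium stimulus; more negative B-score means stronger Kir2.1 block with less thallium influx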
KCNK9 inh conf: human KCNK9 inhibitor confirmation. inhibition, % at 10 µM. HEK293 KCNK9 cells, FluxOR thallium flux fluorescence. shares compounds with KCNK9 inh. 43% of 4,900 active;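 active = thallium signal inhibited by more than 5 SD of the compound-free buffer control wells, on both duplicate plates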
Kir21 sel: selectivity of KCNK9 modulators against mouse Kir2.1; shares compounds with KCNK9 inh; inhibition, % at 10 µM; 4% of 4,900 active; Kir2.1 cells, FluxOR thallium flux fluorescence;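 active = thallium signal drop more than 5 SD beyond the mean of the no-compound control wells, seen in both duplicate plates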;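 also: signal is fluorescence rise after thallium addition divided by baseline fluorescence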
KCNK9 uninduced: second counter-screen for KCNK9 modulators: effect in non-induced cells | non-induced KCNK9-HEK293, FluxOR thallium flux | 40% of 4,900 active | shares compounds with KCNK9 inh | inhibition, % at 10 µM;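 active = thallium signal drop beyond 5 SD of the untreated control mean, on both duplicate plates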
Each line names hits and unclear results; the compound was inactive in the other large screens (follow-up assays come after a bar, where shown).

C#C[C@@]1(O)CCC2C3CCC4=C/C(=N/OCC(=O)NC(C(=O)NC(CC(C)C)C(=O)O)C(C)C)CC[C@]4(C)C3CC[C@@]21C (stereo partly drawn)	none
COc1ccc(CN2CCCC(C(=O)c3cccc(Cl)c3)C2)cc1 (stereo not drawn)	Kir21 block -8.8 | KCNK9 inh conf inactive | Kir21 sel 32% | KCNK9 uninduced inactive
COC(=O)C1=C(c2ccc(C(C)=O)cc2)C[C@@H]2CC[C@H]1N2C(=O)NCc1ccc(C(F)(F)F)cc1	none (no result: KCNQ1 pot, KCNK9 inh, hERG protect, KCNQ1 inh, Kir21 block)
COc1ccc(OCC(=O)N2CCCC(N3CCN(c4ccccc4C)CC3)C2)cc1 (stereo not drawn)	none | KCNK9 inh conf inactive | Kir21 sel inactive | KCNK9 uninduced inactive
N[C@@H](Cc1c[nH]c2ccccc12)c1nnc(SCc2ccccc2)o1	none
CC(C)(C)NC(=O)NC(=O)CN1CC=C(c2ccccc2)CC1	none | KCNK9 inh conf inactive | Kir21 sel inactive | KCNK9 uninduced inactive
O=C(c1cccc(Cl)c1)C1CCCN(Cc2cccc3cnccc23)C1 (stereo not drawn)	none
CN(C)CCNC(=O)c1cccn(Cc2cc(C(F)(F)F)cc(C(F)(F)F)c2)c1=O	none
Cc1ccc2c(CN3CC=C(c4ccccc4)CC3)cc(=O)oc2c1C	none | KCNK9 inh conf inactive | Kir21 sel inactive | KCNK9 uninduced inactive
O=C(COc1ccccc1Cl)N1CCCC(N2CCN(c3ccc(F)cc3)CC2)C1 (stereo not drawn)	none | KCNK9 inh conf inactive | Kir21 sel inactive | KCNK9 uninduced inactive
COc1ccc(CN2CCCC(C(=O)c3ccc(Cl)cc3)C2)c(OC)c1 (stereo not drawn)	Kir21 block -5.2 | KCNK9 inh conf inactive | Kir21 sel inactive | KCNK9 uninduced inactive
Brc1cc2c(cc1CN1CCN(c3ccccc3)CC1)OCCO2	none | KCNK9 inh conf inactive | Kir21 sel inactive | KCNK9 uninduced inactive
COc1ccc(O)c(CN2CCCC(C(=O)c3sccc3C)C2)c1 (stereo not drawn)	none
Cc1ccccc1-n1c(C)nc2ccsc2c1=O	none
CCOP(=S)(OCC)Oc1cc(C)nc(C(C)C)n1	none (no result: KCNQ1 pot, KCNK9 inh, hERG protect, KCNQ1 inh, Kir21 block)
c1ccc(CCCN2CCN(CCOC(c3ccccc3)c3ccccc3)CC2)cc1	none | KCNK9 inh conf inactive | Kir21 sel inactive | KCNK9 uninduced inactive
COc1ccccc1OCC(=O)N1CCCC(N2CCN(c3ccc(F)cc3)CC2)C1 (stereo not drawn)	none | KCNK9 inh conf inactive | Kir21 sel inactive | KCNK9 uninduced inactive
CCOC(=O)c1c(-n2c(C)cc(/C=C3/C(=O)NC(=O)N(CC)C3=O)c2C)sc2c1CCCC2	none
CN1CCN(/N=C/c2c(O)n(CCC3=CCCCC3)c(=S)[nH]c2=O)CC1	none
CC(OC(=O)c1cn(C)c2ccccc12)C(=O)N1CCCC1 (stereo not drawn)	none (no result: KCNQ1 pot, KCNK9 inh, hERG protect, KCNQ1 inh, Kir21 block)
O=C(CNC(=O)c1ccccc1Cl)Nc1ccc(Br)cc1C(=O)c1ccccc1	none
O=C(c1ccc(Cl)cc1)C1CCCN(Cc2ccc3ncccc3c2)C1 (stereo not drawn)	none | KCNK9 inh conf inactive | Kir21 sel inactive | KCNK9 uninduced inactive
COC(=O)C1=C(c2cccc(Cl)c2)C[C@@H]2CC[C@H]1N2C(=O)N1CCCC1	none (no result: KCNQ1 pot, KCNK9 inh, hERG protect, KCNQ1 inh, Kir21 block)
Cc1ccc(CN2C3CCCC2CC(NC(=S)NCc2ccccc2)C3)cc1 (stereo not drawn)	none
COc1ccc(C(=O)OC2C[C@H]3CC[C@@H](C2)N3O)cc1OC (stereo partly drawn)	none
CSc1ncc(CN2CCCC(C(=O)c3cccc(Cl)c3)C2)cn1 (stereo not drawn)	none | KCNK9 inh conf inactive | Kir21 sel inactive | KCNK9 uninduced inactive
O=C(CN1CC=C(c2ccccc2)CC1)NC(=O)NC1CCCCC1	none | KCNK9 inh conf inactive | Kir21 sel inactive | KCNK9 uninduced inactive
